{
  "source": "ChEMBL document CHEMBL1122061",
  "about": "“Use of a potential rabbit model for structure--behavioral activity studies of cannabinoids” (1982)",
  "type_in_all_cases": "functional",
  "key": {"Oryctolagus cuniculus [1]": {"tested_on": "Oryctolagus cuniculus", "experiment": "Number of rabbits convulsed at 10 mg/kg, iv out of 1 rabbits tested", "summary_of_the_method": "(§1)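 Adult tetrahydrocannabinol-seizure susceptible (THC-SS) rabbits, 2–4 kg, dosed intravenously with cannabinoid in 10% polysorbate 80/90% physiological saline. Presence or absence of behavioral convulsion was recorded within 20 min. Animals were reused for several compounds or doses, with at least 7 days between trials and treatments given in random order. Every rabbit also received 0.05 mg/kg Δ9-THC at least once. Aim was four rabbits per dose.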"}, "Oryctolagus cuniculus [2]": {"tested_on": "Oryctolagus cuniculus", "experiment": "Number of rabbits convulsed at 5 mg/kg, iv out of 1 rabbits tested", "summary_of_the_method": "as §1"}, "Oryctolagus cuniculus [3]": {"tested_on": "Oryctolagus cuniculus", "experiment": "Number of rabbits convulsed at 0.1 mg/kg, iv out of 4 rabbits tested", "summary_of_the_method": "as §1"}, "Oryctolagus cuniculus [4]": {"tested_on": "Oryctolagus cuniculus", "experiment": "Number of rabbits convulsed at 0.05 mg/kg, iv out of 4 rabbits tested", "summary_of_the_method": "as §1"}, "Oryctolagus cuniculus [5]": {"tested_on": "Oryctolagus cuniculus", "experiment": "Number of rabbits convulsed at 0.01 mg/kg, iv out of 4 rabbits tested", "summary_of_the_method": "as §1"}, "Oryctolagus cuniculus [6]": {"tested_on": "Oryctolagus cuniculus", "experiment": "Number of rabbits convulsed at 0.25 mg/kg, iv out of 5 rabbits tested", "summary_of_the_method": "as §1"}, "Oryctolagus cuniculus [7]": {"tested_on": "Oryctolagus cuniculus", "experiment": "Number of rabbits convulsed at 20 mg/kg, iv out of 1 rabbits tested", "summary_of_the_method": "as §1"}, "Oryctolagus cuniculus [8]": {"tested_on": "Oryctolagus cuniculus", "experiment": "Number of rabbits convulsed at 5 mg/kg, iv out of 4 rabbits tested", "summary_of_the_method": "as §1"}, "Oryctolagus cuniculus [9]": {"tested_on": "Oryctolagus cuniculus", "experiment": "Number of rabbits convulsed at 0.5 mg/kg, iv out of 7 rabbits tested", "summary_of_the_method": "as §1"}, "Oryctolagus cuniculus [10]": {"tested_on": "Oryctolagus cuniculus", "experiment": "Number of rabbits convulsed at 0.05 mg/kg, iv out of 2 rabbits tested", "summary_of_the_method": "as §1"}, "Oryctolagus cuniculus [11]": {"tested_on": "Oryctolagus cuniculus", "experiment": "Number of rabbits convulsed at 15 mg/kg, iv out of 1 rabbit tested", "summary_of_the_method": "as §1"}, "Oryctolagus cuniculus [12]": {"tested_on": "Oryctolagus cuniculus", "experiment": "Number of rabbits convulsed at 20 mg/kg, iv out of 4 rabbits tested", "summary_of_the_method": "as §1"}, "Oryctolagus cuniculus [13]": {"tested_on": "Oryctolagus cuniculus", "experiment": "Number of rabbits convulsed at 8 mg/kg, iv out of 2 rabbits tested", "summary_of_the_method": "as §1"}, "Oryctolagus cuniculus [14]": {"tested_on": "Oryctolagus cuniculus", "experiment": "Number of rabbits convulsed at 20 mg/kg, iv out of 2 rabbits tested", "summary_of_the_method": "as §1"}, "Oryctolagus cuniculus [15]": {"tested_on": "Oryctolagus cuniculus", "experiment": "Number of rabbits convulsed at 8 mg/kg, iv out of 1 rabbit tested", "summary_of_the_method": "as §1"}, "Oryctolagus cuniculus [16]": {"tested_on": "Oryctolagus cuniculus", "experiment": "Number of rabbits convulsed at 15 mg/kg, iv out of 7 rabbits tested", "summary_of_the_method": "as §1"}, "Oryctolagus cuniculus [17]": {"tested_on": "Oryctolagus cuniculus", "experiment": "Number of rabbits convulsed at 20 mg/kg, iv out of 6 rabbits tested", "summary_of_the_method": "as §1"}, "Oryctolagus cuniculus [18]": {"tested_on": "Oryctolagus cuniculus", "experiment": "Number of rabbits convulsed at 15 mg/kg, iv out of 10 rabbits tested", "summary_of_the_method": "as §1"}, "Oryctolagus cuniculus [19]": {"tested_on": "Oryctolagus cuniculus", "experiment": "Number of rabbits convulsed at 10 mg/kg, iv out of 6 rabbits tested", "summary_of_the_method": "as §1"}, "Oryctolagus cuniculus [20]": {"tested_on": "Oryctolagus cuniculus", "experiment": "Number of rabbits convulsed at 0.1 mg/kg, iv out of 10 rabbits tested", "summary_of_the_method": "as §1"}, "Oryctolagus cuniculus [21]": {"tested_on": "Oryctolagus cuniculus", "experiment": "Number of rabbits convulsed at 0.5 mg/kg, iv out of 20 rabbits tested", "summary_of_the_method": "as §1"}, "Oryctolagus cuniculus [22]": {"tested_on": "Oryctolagus cuniculus", "experiment": "Number of rabbits convulsed at 0.9 mg/kg, iv out of 9 rabbits tested", "summary_of_the_method": "as §1"}, "Oryctolagus cuniculus [23]": {"tested_on": "Oryctolagus cuniculus", "experiment": "Number of rabbits convulsed at 0.05 mg/kg, iv out of 14 rabbits tested", "summary_of_the_method": "as §1"}},
  "data": [
    {"smiles": "CCCCC(O)c1cc(O)c2c(c1)OC(C)(C)c1ccc(C)cc1-2", "note": "(stereo unspecified)", "values": [
      {"measurement": "No. of rabbits convulsed", "setting": "Oryctolagus cuniculus [1]", "result": 0},
      {"measurement": "No. of rabbits convulsed", "setting": "Oryctolagus cuniculus [2]", "result": 0}
    ]},
    {"smiles": "CC1=CC2c3c(O)cc(CCCCCO)cc3OC(C)(C)[C@@H]2CC1", "note": "(stereo partly specified)", "values": [
      {"measurement": "No. of rabbits convulsed", "setting": "Oryctolagus cuniculus [3]", "result": 4},
      {"measurement": "No. of rabbits convulsed", "setting": "Oryctolagus cuniculus [4]", "result": 2}
    ]},
    {"smiles": "CCCCCc1cc(O)c2c(c1)OC(C)(C)[C@@H]1CCC(CO)=CC21", "note": "(stereo partly specified)", "values": [
      {"measurement": "No. of rabbits convulsed", "setting": "Oryctolagus cuniculus [3]", "result": 4},
      {"measurement": "No. of rabbits convulsed", "setting": "Oryctolagus cuniculus [5]", "result": 3},
      {"measurement": "No. of rabbits convulsed", "setting": "Oryctolagus cuniculus [6]", "result": 5},
      {"measurement": "No. of rabbits convulsed", "setting": "Oryctolagus cuniculus [4]", "result": 4}
    ]},
    {"smiles": "CCCCCc1cc(O)c2c(c1)OC(C)(C)[C@@H]1CC=C(C)CC21", "note": "(single isomer, unassigned; (+))", "values": [
      {"measurement": "No. of rabbits convulsed", "setting": "Oryctolagus cuniculus [7]", "result": 1},
      {"measurement": "No. of rabbits convulsed", "setting": "Oryctolagus cuniculus [8]", "result": 2}
    ]},
    {"smiles": "CCCCCc1cc(O)c2c(c1)OC(C)(C)[C@@H]1CC=C(C)CC21", "note": "(single isomer, unassigned; (-))", "values": [
      {"measurement": "No. of rabbits convulsed", "setting": "Oryctolagus cuniculus [9]", "result": 7},
      {"measurement": "No. of rabbits convulsed", "setting": "Oryctolagus cuniculus [3]", "result": 4},
      {"measurement": "No. of rabbits convulsed", "setting": "Oryctolagus cuniculus [4]", "result": 2}
    ]},
    {"smiles": "CC(=O)Oc1cc(OC(C)CCCc2ccccc2)cc2c1[C@@H]1C[C@H](O)CC[C@H]1[C@H](C)N2", "note": "(single isomer, unassigned; (-)) [NANTRADOL]", "values": [
      {"measurement": "No. of rabbits convulsed", "setting": "Oryctolagus cuniculus [10]", "result": 2},
      {"measurement": "No. of rabbits convulsed", "setting": "Oryctolagus cuniculus [4]", "result": 3}
    ]},
    {"smiles": "CCCCCc1cc(O)c2c(c1)OC(C)(CCC=C(C)C)C=C2", "note": "(stereo unspecified) [CANNABICHROMENE]", "values": [
      {"measurement": "No. of rabbits convulsed", "setting": "Oryctolagus cuniculus [11]", "result": 0},
      {"measurement": "No. of rabbits convulsed", "setting": "Oryctolagus cuniculus [12]", "result": 1},
      {"measurement": "No. of rabbits convulsed", "setting": "Oryctolagus cuniculus [13]", "result": 0}
    ]},
    {"smiles": "CCCCCc1cc(O)c2c(c1)OC1(C)CCC3C1C2C3(C)C", "note": "(stereo unspecified) [CANNABICYCLOL]", "values": [
      {"measurement": "No. of rabbits convulsed", "setting": "Oryctolagus cuniculus [14]", "result": 0},
      {"measurement": "No. of rabbits convulsed", "setting": "Oryctolagus cuniculus [15]", "result": 0}
    ]},
    {"smiles": "C=C(C)[C@@H]1CCC(C)=C[C@H]1c1c(O)cc(CCCCC)cc1O", "note": "[CANNABIDIOL]", "values": [
      {"measurement": "No. of rabbits convulsed", "setting": "Oryctolagus cuniculus [16]", "result": 0},
      {"measurement": "No. of rabbits convulsed", "setting": "Oryctolagus cuniculus [17]", "result": 0}
    ]},
    {"smiles": "CCCCCc1cc(O)c2c(c1)OC(C)(C)c1ccc(C)cc1-2", "note": "[CANNABINOL]", "values": [
      {"measurement": "No. of rabbits convulsed", "setting": "Oryctolagus cuniculus [18]", "result": 10},
      {"measurement": "No. of rabbits convulsed", "setting": "Oryctolagus cuniculus [19]", "result": 4}
    ]},
    {"smiles": "CCCCCc1cc(O)c2c(c1)OC(C)(C)[C@@H]1CCC(C)=C[C@@H]21", "note": "[DRONABINOL]", "values": [
      {"measurement": "No. of rabbits convulsed", "setting": "Oryctolagus cuniculus [20]", "result": 10},
      {"measurement": "No. of rabbits convulsed", "setting": "Oryctolagus cuniculus [21]", "result": 20},
      {"measurement": "No. of rabbits convulsed", "setting": "Oryctolagus cuniculus [1]", "result": 1},
      {"measurement": "No. of rabbits convulsed", "setting": "Oryctolagus cuniculus [5]", "result": 0},
      {"measurement": "No. of rabbits convulsed", "setting": "Oryctolagus cuniculus [22]", "result": 9},
      {"measurement": "No. of rabbits convulsed", "setting": "Oryctolagus cuniculus [23]", "result": 14}
    ]},
    {"smiles": "CCCCCc1cc(O)cc(O)c1", "note": "[WHILE OLIVETOL]", "values": [
      {"measurement": "No. of rabbits convulsed", "setting": "Oryctolagus cuniculus [12]", "result": 0}
    ]}
  ]
}
